Published values from different studies.
Protocols differ between the studies behind these lines. Converted amounts (≈) assume the structure as drawn.

The MIC of `CO/N=C(\C(=O)N[C@@H]1C(=O)N2C(C(=O)O)=C(CSc3nc(=O)c(=O)[nH]n3C)CS[C@H]12)c1csc(N)n1` is reported as 0.0625 µg/mL (≈ 0.113 µM) (Salmonella enterica; microbial growth; 20 h, pH 7).
The MBC of `O=C(O)CN1C(=O)/C(=C/c2ccc(-c3ccc(N(c4ccccc4)c4ccccc4)cc3)cc2)NC1=S` is reported as 250 µg/mL (≈ 494 µM) (Bacillus cereus; microbial killing, broth dilution; ATCC10876).
The inhibition of `COc1ccc(-c2cc(=O)c3c(O)cc(O[C@@H]4O[C@H](CO)[C@@H](O)[C@H](O)[C@H]4O)cc3o2)cc1O` is reported as 100% (Helicobacter pylori; microbial growth, broth dilution; 62.5 µg/mL).
With `CS(=O)(=O)c1ccc([C@@H](O)[C@@H](CF)NC(=O)C(Cl)Cl)cc1` the MIC was 4 µg/mL (≈ 11.2 µM) (Salmonella enterica; microbial growth; ENTERITIDIS; 20 h, pH 7).
With `COC(=O)c1ccc(O)cc1` the inhibition was 100% (Helicobacter pylori; microbial growth, broth dilution; 125 µg/mL).
With `O=C1NC(=S)N/C1=C\c1ccc(-c2ccc(N(c3ccccc3)c3ccccc3)cc2)cc1` the MBC was over 1000 µg/mL (Bacillus cereus; microbial killing, broth dilution; ATCC10876).
`[H]/N=C(/N)N[C@H]1[C@H](O)[C@@H](O)[C@H](O[C@@H]2O[C@@H](C)[C@](O)(C=O)[C@H]2O[C@@H]2O[C@@H](CO)[C@H](O)[C@@H](O)[C@@H]2NC)[C@@H](N/C(N)=N\[H])[C@@H]1O` has an MIC of 64 µg/mL (≈ 110 µM) (Salmonella enterica; microbial growth; 20 h, pH 7).
`CN[C@H](CC(C)C)C(=O)N[C@H]1C(=O)N[C@@H](CC(N)=O)C(=O)N[C@H]2C(=O)N[C@H]3C(=O)N[C@H](C(=O)N[C@H](C(=O)O)c4cc(O)cc(O)c4-c4cc3ccc4O)[C@H](O)c3ccc(c(Cl)c3)Oc3cc2cc(c3O[C@@H]2O[C@H](CO)[C@@H](O)[C@H](O)[C@H]2O[C@H]2C[C@](C)(N)[C@H](O)[C@H](C)O2)Oc2ccc(cc2Cl)[C@H]1O` gave an MIC of 0.98 µg/mL (≈ 0.676 µM) (Bacillus cereus; microbial growth, broth dilution; ATCC10876).
With `CO[C@H]1O[C@H](COC(c2ccccc2)(c2ccccc2)c2ccccc2)[C@@H](OC(=O)c2ccc(C(C)(C)C)cc2)[C@H](OC(=O)c2ccc(C(C)(C)C)cc2)[C@H]1OC(=O)c1ccc(C(C)(C)C)cc1` the MBC was 8 µg/mL (≈ 8.72 µM) (Bacillus cereus; microbial killing, broth dilution).
The MBC of `O=C(O)CN1C(=O)/C(=C/c2c3ccccc3c(-c3ccc(N(c4ccccc4)c4ccccc4)cc3)c3ccccc23)NC1=S` is reported as over 1000 µg/mL (Bacillus cereus; microbial killing, broth dilution; ATCC10876).
`O=c1cc(-c2ccc(O)cc2)oc2cc(O)cc(O)c12` gave an inhibition of 100% (Helicobacter pylori; microbial growth, broth dilution; 125 µg/mL).
The MIC of `Cc1cc(NS(=O)(=O)c2ccc(N)cc2)no1` is reported as 64 µg/mL (≈ 253 µM) (Salmonella enterica; microbial growth; F98, TYPHIMURIUM; 20 h, pH 7.2).
`CNC1=C([N+](=O)[O-])C2(C(=O)Nc3ccccc32)C2=C(O1)C(=O)c1ccccc1C2=O` (stereo not shown) has an MBC of at most 1000 µg/mL (Salmonella enterica; microbial killing; TYPHIMURIUM).
For `CC1(C)S[C@@H]2[C@H](NC(=O)[C@H](N)c3ccccc3)C(=O)N2[C@H]1C(=O)O`, the inhibition was 100% (Salmonella enterica; microbial growth, agar dilution; ENTERITIDIS; 26.93 µM).
The MBC of `O=C1NC(=S)N/C1=C\c1ccc(-c2ccc(N(c3ccccc3)c3ccccc3)cc2)c2ccccc12` is reported as over 1000 µg/mL (Bacillus cereus; microbial killing, broth dilution; ATCC10876).
For `CC1(C)S[C@@H]2[C@H](NC(=O)[C@H](N)c3ccccc3)C(=O)N2[C@H]1C(=O)O`, the MIC was 1 µg/mL (≈ 2.86 µM) (Salmonella enterica; microbial growth; ENTERITIDIS; 20 h, pH 5.5).
For `O=C1NC(=S)S/C1=C\c1ccc(-c2ccc(N(c3ccccc3)c3ccccc3)cc2)c2ccccc12`, the MBC was over 1000 µg/mL (Bacillus cereus; microbial killing, broth dilution; ATCC10876).
`O=C(O)c1ccc(O)cc1` gave an inhibition of 100% (Helicobacter pylori; microbial growth, broth dilution; 31.25 µg/mL).
For `CCN1CCN(c2cc3c(cc2F)c(=O)c(C(=O)O)cn3C2CC2)CC1`, the MIC was 0.25 µg/mL (≈ 0.696 µM) (Salmonella enterica; microbial growth; ENTERITIDIS; 20 h, pH 5.5).
`COc1cc([C@H]2OC[C@H]3[C@@H]2CO[C@@H]3c2cc(OC)c(O)c(OC)c2)cc(OC)c1O` gave an inhibition of 100% (Helicobacter pylori; microbial growth, broth dilution; 31.25 µg/mL).
With `O=C1NC(=S)N/C1=C\c1c2ccccc2c(-c2ccc(N(c3ccccc3)c3ccccc3)cc2)c2ccccc12` the MIC was over 1000 µg/mL (Bacillus cereus; microbial growth, broth dilution; ATCC10876).
`O=C(O)c1cn(C2CC2)c2cc(N3CCNCC3)c(F)cc2c1=O` gave an MIC of 0.0156 µg/mL (≈ 0.0471 µM) (Salmonella enterica; microbial growth; ENTERITIDIS; 20 h, pH 7.2).
The MIC90 of `O=C(N/N=C/c1ccc([N+](=O)[O-])o1)c1ccc(O)cc1` is reported as 0.98 µg/mL (≈ 3.56 µM) (Salmonella enterica; microbial growth; ATCC13311 TYPHIMURIUM).
The inhibition of `O=c1cc(-c2ccc(O)c(O)c2)oc2cc(O)cc(O)c12` is reported as 73.2% (Helicobacter pylori; microbial growth, broth dilution; 0.98 µg/mL).
For `CO/N=C(\C(=O)N[C@@H]1C(=O)N2C(C(=O)O)=C(CSC(=O)c3ccco3)CS[C@H]12)c1csc(N)n1`, the MIC was 1 µg/mL (≈ 1.91 µM) (Salmonella enterica; microbial growth; TYPHIMURIUM; 20 h, pH 7.2).
